Test results taken from ChEMBL document CHEMBL1153166, “Synthesis and anticancer activities of ageladine A and structural analogs” (Bioorg Med Chem Lett, 2010).
Activity calls are given as the source filed them. The calls are words filed in the database; no cut-off is given here.

Key:
[1] = target: T1, 72 kDa type IV collagenase (Homo sapiens, UniProt P08253); assay: Inhibition of MMP2 at 5 uM
Target sequence in this assay (P08253 110-660 limits assumed): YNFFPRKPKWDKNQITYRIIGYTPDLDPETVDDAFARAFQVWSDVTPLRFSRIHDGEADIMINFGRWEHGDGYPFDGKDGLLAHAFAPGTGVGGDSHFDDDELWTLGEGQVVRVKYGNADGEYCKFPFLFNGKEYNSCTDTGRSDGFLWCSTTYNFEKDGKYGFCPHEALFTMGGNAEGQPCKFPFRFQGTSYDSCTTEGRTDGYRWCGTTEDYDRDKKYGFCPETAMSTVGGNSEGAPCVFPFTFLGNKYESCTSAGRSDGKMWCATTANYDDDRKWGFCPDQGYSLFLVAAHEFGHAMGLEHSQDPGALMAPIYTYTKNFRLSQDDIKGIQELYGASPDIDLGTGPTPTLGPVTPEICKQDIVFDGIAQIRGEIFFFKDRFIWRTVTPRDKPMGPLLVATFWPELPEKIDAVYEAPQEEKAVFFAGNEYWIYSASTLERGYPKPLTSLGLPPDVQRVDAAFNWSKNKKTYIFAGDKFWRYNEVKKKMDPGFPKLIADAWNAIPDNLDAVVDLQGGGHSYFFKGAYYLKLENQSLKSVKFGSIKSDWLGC

[2] = target: T1, 72 kDa type IV collagenase; assay: Inhibition of MMP2 at 50 uM
Target sequence in this assay (P08253 110-660 limits assumed): as above

[3] = tested on: U-266; assay: Cytotoxicity against human U266 cells assessed as reduction of cell viability at 1 uM after 48 hrs by MTS assay; type: functional, cell-based
Summary of the method: (§1)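 Multiple myeloma cells were exposed to compound at a single concentration for 48 h, alongside a DMSO vehicle control. Viability was then read by MTS assay. Each value is the mean of three determinations, deviating <10% from the mean.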

[4] = tested on: U-266; assay: Cytotoxicity against human U266 cells assessed as reduction of cell viability at 10 uM after 48 hrs by MTS assay; type: functional, cell-based; summary of the method: as §1
[5] = tested on: DU-145; assay: Cytotoxicity against human DU145 cells assessed as reduction of cell viability after 48 hrs by MTS assay; type: functional, cell-based; conditions: for IC50: DU-145, 48 h
Summary of the method: (§2)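 IC50 from cell viability read by MTS assay run to the manufacturer's protocol, after 48 h exposure to compound. Each value is the mean of three determinations, deviating <10% from the mean.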

[6] = tested on: A2058; assay: Cytotoxicity against human A2058 cells assessed as reduction of cell viability after 48 hrs by MTS assay; type: functional, cell-based; conditions: A2058, 48 h; summary of the method: as §2
[7] = tested on: MDA-MB-435; assay: Cytotoxicity against human MDA-MB-435 cells assessed as reduction of cell viability after 48 hrs by MTS assay; type: functional, cell-based; conditions: MDA-MB-435, 48 h; summary of the method: as §2
[8] = tested on: RPMI-8226; assay: Cytotoxicity against human RPMI8226 cells assessed as reduction of cell viability at 1 uM after 48 hrs by MTS assay; type: functional, cell-based; summary of the method: as §1
[9] = tested on: RPMI-8226; assay: Cytotoxicity against human RPMI8226 cells assessed as reduction of cell viability at 10 uM after 48 hrs by MTS assay; type: functional, cell-based; summary of the method: as §1
[10] = tested on: KMS-11; assay: Cytotoxicity against human KMS11 cells assessed as reduction of cell viability at 1 uM after 48 hrs by MTS assay; type: functional, cell-based; summary of the method: as §1
[11] = tested on: KMS-11; assay: Cytotoxicity against human KMS11 cells assessed as reduction of cell viability at 10 uM after 48 hrs by MTS assay; type: functional, cell-based; summary of the method: as §1
[12] = target: T1, 72 kDa type IV collagenase; assay: Inhibition of MMP2
Target sequence in this assay (P08253 whole entry): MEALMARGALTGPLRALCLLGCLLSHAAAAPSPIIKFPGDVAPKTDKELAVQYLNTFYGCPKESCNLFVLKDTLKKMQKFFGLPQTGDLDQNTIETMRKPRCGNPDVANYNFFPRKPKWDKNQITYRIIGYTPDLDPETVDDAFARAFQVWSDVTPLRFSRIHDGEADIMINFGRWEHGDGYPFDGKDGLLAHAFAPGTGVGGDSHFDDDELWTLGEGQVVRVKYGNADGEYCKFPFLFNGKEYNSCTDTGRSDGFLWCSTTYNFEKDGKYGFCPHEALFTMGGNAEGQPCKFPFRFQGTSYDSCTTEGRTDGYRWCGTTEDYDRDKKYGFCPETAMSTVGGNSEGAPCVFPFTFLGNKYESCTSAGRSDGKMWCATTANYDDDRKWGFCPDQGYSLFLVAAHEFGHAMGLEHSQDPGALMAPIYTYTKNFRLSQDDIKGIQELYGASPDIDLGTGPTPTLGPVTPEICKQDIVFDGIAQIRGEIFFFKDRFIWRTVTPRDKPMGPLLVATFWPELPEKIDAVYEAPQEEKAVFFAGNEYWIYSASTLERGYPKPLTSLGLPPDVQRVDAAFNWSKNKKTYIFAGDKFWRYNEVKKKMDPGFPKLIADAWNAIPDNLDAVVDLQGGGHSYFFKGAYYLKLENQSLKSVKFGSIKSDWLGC

## CC(C)Cc1nccc2nc(N)[nH]c12
[1]
  inhibition: 31%
[2]
  inhibition: 22%

## NC1=NC2C=CC=NC(c3ccc(Cl)cc3)=C2N1 (stereo not drawn)
[3]
  Activity: Active
[4]
  Activity: Active
[1]
  inhibition: 27%
[2]
  inhibition: 54%
[5]
  Activity: Dose-dependent effect
  IC50: 6.2 µM
[6]
  IC50: 5.1 µM
[7]
  IC50: 3.6 µM
[8]
  Activity: Active
[9]
  Activity: Active
[10]
  Activity: Active
[11]
  Activity: Active

## Nc1nc2ccnc(C3CCCCC3)c2[nH]1
[1]
  inhibition: 9%
[2]
  inhibition: 40%

## CC(C)CC1=C2NC(N)=NC2C=CC=N1 (stereo not drawn)
[3]
  Activity: Active
[4]
  Activity: Active
[1]
  inhibition: 27%
[2]
  inhibition: 60%
[5]
  Activity: Dose-dependent effect
  IC50: 4.3 µM
[6]
  IC50: 4.1 µM
[7]
  IC50: 2.9 µM
[8]
  Activity: Active
[9]
  Activity: Active
[10]
  Activity: Active
[11]
  Activity: Active

## Nc1nc2ccnc(-c3cccc4ccccc34)c2[nH]1
[1]
  inhibition: 20%

## NC1=NC2C=CC=NC(C3CCCCC3)=C2N1 (stereo not drawn)
[3]
  Activity: Active
[4]
  Activity: Active
[1]
  inhibition: 23%
[2]
  inhibition: 53%
[5]
  Activity: Dose-dependent effect
  IC50: 5 µM
[6]
  IC50: 4.5 µM
[7]
  IC50: 3.4 µM
[8]
  Activity: Active
[9]
  Activity: Active
[10]
  Activity: Active
[11]
  Activity: Active

## CC(C)C1=C2NC(N)=NC2C=CC=N1 (stereo not drawn)
[3]
  Activity: Active
[4]
  Activity: Active
[1]
  inhibition: 28%
[2]
  inhibition: 52%
[5]
  Activity: Dose-dependent effect
  IC50: 7.5 µM
[6]
  IC50: 9.5 µM
[7]
  IC50: 6.7 µM
[8]
  Activity: Active
[9]
  Activity: Active
[10]
  Activity: Active
[11]
  Activity: Active

## CC(C)c1nccc2nc(N)[nH]c12
[1]
  inhibition: 25%
[2]
  inhibition: 17%

## Nc1nc2c(-c3cc(Br)c(Br)[nH]3)nccc2[nH]1 [AGELADINE A]
[12]
  IC50: 1.7 µM

## Nc1nc2ccnc(-c3c[nH]c4ccccc34)c2[nH]1
[1]
  inhibition: 25%
[2]
  inhibition: 26%
